Data as given in ChEMBL document CHEMBL1134485, “Diguanidino and "reversed" diamidino 2,5-diarylfurans as antimicrobial agents” (2001).
Values after ≈ are worked out from the molar mass of the structure shown.

Tests used:
[1] = system: Nucleic Acid
[2] = system: Aspergillus fumigatus; assay: Antimicrobial activity against Aspergillus fumigatus (MIC); assay type: functional
[3] = system: Mycobacterium tuberculosis; assay: In vitro minimum inhibitory concentration required to inhibit Mycobacterium tuberculosis; assay type: functional
Summary of the method: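 M. tuberculosis H37Rv grown in BACTEC 12B medium; fluorometric broth microdilution (Microplate Alamar Blue Assay). […] MIC = lowest concentration reducing relative fluorescence units by ≥90% relative to control culture. Testing done by TAACF.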

[4] = system: Nucleic Acid; remark: listed apart in the source
[5] = system: Candida albicans; assay: In vitro minimum inhibitory concentration against Candida albicans.; assay type: functional
[6] = system: Aspergillus fumigatus; assay: In vitro minimum fungicidal concentration required to inhibit Aspergillus fumigatus(MFC); assay type: functional
Summary of the method: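 Mould MFC: 100 µL aliquots from macrodilution tubes (RPMI 1640/MOPS pH 7.0, 0.5 × 10³ to 2.5 × 10³ CFU/mL conidial inoculum, 30 °C, 48-72 h, drug 100 to 0.09 µg/mL) showing complete growth inhibition plated on Sabouraud agar; MFC taken as lowest drug concentration giving three or fewer colonies.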

[7] = system: Candida albicans; assay: In vitro minimum fungicidal concentration against Candida albicans.; assay type: functional
Summary of the method: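 Yeast MFC: after broth macrodilution (RPMI 1640/MOPS pH 7.0, 0.5 × 10³ to 2.5 × 10³ CFU/mL, 35 °C, 48 h or 72 h for C. neoformans, drug 100 to 0.09 µg/mL), 100 µL from tubes with complete inhibition plated on Sabouraud agar; lowest concentration yielding three or fewer colonies recorded.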

[8] = system: Nucleic Acid; assay: DNA binding affinity to poly dA.dT; assay type: nucleic-acid assay

SMILES: COc1cc(NC(=N)N)ccc1-c1ccc(-c2ccc(NC(=N)N)cc2OC)o1.Cl.Cl
- ΔTm [1]: 15.2
- MIC [2]: 100 µg/mL
- MIC [3]: 16 µg/mL
- ΔTm [4]: 2.8
- MIC [5]: 10 µg/mL
- MFC [6]: 100 µg/mL
- MFC [7]: 100 µg/mL

SMILES: Cc1cc(NC(=N)c2ccccc2)ccc1-c1ccc(-c2ccc(NC(=N)c3ccccc3)cc2C)o1
- ΔTm [1]: 24.9
- MIC [3]: 3.13 µg/mL (≈ 6.46 µM)
- ΔTm [4]: 7.8
- MIC [5]: 3.12 µg/mL (≈ 6.44 µM)
- MFC [7]: 6.25 µg/mL (≈ 12.9 µM)

SMILES: CO[C@H]1/C=C/O[C@@]2(C)Oc3c(C)c(O)c4c(O)c(c(/C=N/N5CCN(C)CC5)c(O)c4c3C2=O)NC(=O)/C(C)=C\C=C\[C@H](C)[C@H](O)[C@@H](C)[C@@H](O)[C@@H](C)[C@H](OC(C)=O)[C@@H]1C [RIFAMPIN]
- MIC [3]: 0.062 µg/mL (≈ 0.0753 µM)

SMILES: Cc1cc(NC(=N)c2ccc3ccccc3n2)ccc1-c1ccc(-c2ccc(NC(=N)c3ccc4ccccc4n3)cc2C)o1
- ΔTm [8]: 7.5
- MIC [2]: 100 µg/mL (≈ 170 µM)
- ΔTm [4]: 1.1
- MIC [5]: 100 µg/mL (≈ 170 µM)
- MFC [7]: 100 µg/mL (≈ 170 µM)

SMILES: N=C(Nc1ccc(-c2ccc(-c3ccc(NC(=N)C4CCCCC4)cc3)o2)cc1)C1CCCCC1
- ΔTm [1]: 26.7
- MIC [2]: 100 µg/mL (≈ 213 µM)
- MIC [3]: ≤ 6.25 µg/mL
- ΔTm [4]: 12.8
- MIC [5]: > 100 µg/mL
- MFC [6]: > 100 µg/mL

SMILES: Cl.Cl.N=C(N)Nc1ccc(-c2ccc(-c3ccc(NC(=N)N)cc3Cl)o2)c(Cl)c1
- ΔTm [1]: 26.1
- MIC [2]: 100 µg/mL
- MIC [3]: 4 µg/mL
- ΔTm [4]: 4.7
- MIC [5]: 10 µg/mL
- MFC [6]: 100 µg/mL
- MFC [7]: 100 µg/mL

SMILES: Cc1cc(NC(=N)c2ccccn2)cc(C)c1-c1ccc(-c2c(C)cc(NC(=N)c3ccccn3)cc2C)o1
- ΔTm [1]: 5.7
- MIC [2]: 10 µg/mL (≈ 19.4 µM)
- ΔTm [4]: 1.2
- MIC [5]: 10 µg/mL (≈ 19.4 µM)
- MFC [6]: > 100 µg/mL
- MFC [7]: > 100 µg/mL

SMILES: Cl.Cl.N=C(Nc1ccc(-c2ccc(-c3ccc(NC(=N)c4ccccc4)cc3)o2)cc1)c1ccccc1
- ΔTm [1]: 28.6
- MIC [3]: 1.56 µg/mL
- ΔTm [4]: 15
- MIC [5]: 25 µg/mL
- MFC [7]: 50 µg/mL

SMILES: COc1cc(NC(=N)c2ccccn2)ccc1-c1ccc(-c2ccc(NC(=N)c3ccccn3)cc2OC)o1
- ΔTm [1]: 19
- MIC [2]: ≤ 1 µg/mL
- MIC [3]: ≤ 1 µg/mL
- ΔTm [4]: 7.8
- MIC [5]: ≤ 1 µg/mL
- MFC [6]: ≤ 1 µg/mL
- MFC [7]: ≤ 1 µg/mL

SMILES: N=C(Nc1ccc(-c2ccc(-c3ccc(NC(=N)c4ccccn4)cc3Cl)o2)c(Cl)c1)c1ccccn1
- ΔTm [1]: 5.2
- MIC [2]: > 100 µg/mL
- MIC [3]: 8 µg/mL (≈ 15.2 µM)
- ΔTm [4]: 0
- MIC [5]: 100 µg/mL (≈ 190 µM)
- MFC [7]: > 100 µg/mL
